Source: PubChem
UPR CHOP act: apoptotic UPR (CHOP) activation. CHO-CHOP luciferase reporter, luminescence; percent of tunicamycin response over DMSO baseline. activation, % at 10 µM. actives 0.34% (n = 330,000);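 active = at 10 µM dose, activation of 40% or more, normalized to positive control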
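Evaluation: % reporter activation, DMSO baseline versus tunicamycin full activation; System: CHO-CHOP luciferase reporter cell line; Input: 500 cells/well; Incubation: 6 h compound treatment, 37 °C; Measured by: Steady-Glo luciferase luminescence; Dosing: one dose, 10 µM in 0.5% DMSO; Buffer or medium: F12 medium, 10% FBS; Benchmarks: positive tunicamycin 10 µg/mL, negative DMSO alone.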
p-CIP stab down: compounds decreasing mouse p/CIP protein stability. actives 0.01% (n = 290,000). F442A p/CIP-EGFP cells, EGFP fluorescence, 16 h. Q05BA5. decrease of EGFP signal, % at 10 µM;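 active = EGFP signal decrease of at least 30% at 10 µM or well 3 SD below plate mean, unless failing retest; inactive = the rest, including hits failing retest or dose response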
CHOP inh: inhibitors of CHOP induction in ER stress response. actives 3.8% (n = 220,000). CHO-K1 CHOP-promoter luciferase, tunicamycin-induced, 15-18 h. inhibition, % at 10 µM;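 active = compounds that reduced the stress-induced luciferase reporter signal by more than about 70% of percent inhibition, limit read from the data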
Dynein transport: dynein cargo transport inhibition | actives 0.47% (n = 220,000) | 3617.4 mouse cells, GR-EGFP nuclear translocation imaging; test concentration mostly 20 µM; stimulated with dexamethasone, 1 µM; hits give low values | z-score, hits read low;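 active = plate z-score of nuclear minus cytoplasmic receptor signal below a set negative limit, without overly bright fluorescence or cell loss, cut at about -3.5 in these data, passing the limit was not always enough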;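 note: z-score of nuclear minus cytoplasmic ring GR-EGFP intensity difference per well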
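Buffer or medium: tet-free, stripped-serum medium; Also added: dexamethasone, 1.0 µM final; Technique: high-content fluorescence imaging after fixation; Times: 48 h induction, 1 h compound, 30 min dex at 37 °C; Read-out: per-cell GR-EGFP intensity, nucleus versus surrounding cytoplasmic ring, well-averaged.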
Beta2AR agonist: agonists of human beta-2 adrenergic receptor inducing internalization; Am2.2-beta2AR cells, FAP receptor internalization, flow cytometry; response, % (test concentration not listed); actives 0.43% (n = 340,000); AID 504454;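 active = response above a set limit, near 3 SD of response in nonfluorescent compounds, cut at about 42% in these data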
Target sequence (P07550 whole entry, looked up): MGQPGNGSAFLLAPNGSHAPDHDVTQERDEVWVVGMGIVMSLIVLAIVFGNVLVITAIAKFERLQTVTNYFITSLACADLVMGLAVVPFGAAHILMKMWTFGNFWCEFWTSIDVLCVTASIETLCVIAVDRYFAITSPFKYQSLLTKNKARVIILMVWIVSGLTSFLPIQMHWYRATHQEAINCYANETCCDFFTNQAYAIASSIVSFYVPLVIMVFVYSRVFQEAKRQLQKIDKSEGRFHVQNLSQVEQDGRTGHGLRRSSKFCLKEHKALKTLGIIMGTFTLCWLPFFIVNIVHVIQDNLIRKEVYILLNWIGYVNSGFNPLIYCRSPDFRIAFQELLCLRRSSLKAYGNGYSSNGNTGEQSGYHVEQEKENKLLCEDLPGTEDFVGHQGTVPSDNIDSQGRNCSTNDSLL
XBP1 UPR activ: activators of adaptive arm of unfolded protein response (XBP1). activation, % at 20 µM. actives 0.33% (n = 330,000). CHO-XBP1 luciferase reporter, IRE1-XBP1 UPR activation, luminescence; percent of tunicamycin response, DMSO as zero. AID 463104;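 active = versus positive control, 20 µM dose yields 30% or more activation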
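Assay system: IRE1-XBP1 luciferase reporter CHO line. Input: 1000 cells/well. Buffer or medium: F12 with 10% serum. Doses: 20 µM, 1% DMSO. Times: overnight seeding at 37 °C, 6 h compound treatment at 37 °C. Technique: Steady-Glo luciferase glow luminescence, 10 min after reagent addition.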
B2AR ag CP1: agonists of human beta-2 adrenergic receptor; Am2.2-beta2AR cells, FAP surface receptor, flow cytometry; hits give low values; percent response (surface receptor), % at 10 µM; actives 25% (n = 1,100); shares compounds with Beta2AR agonist;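 active = surface receptor percent response at or below 58%, roughly 3 SD from nonfluorescent compounds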
B2AR FAP counter: counter-screen for beta-2AR agonists: fluorescence in Am2.2 cells | 1,100 tested, under 10 active | FAP fluorogen flow cytometry, fluorescence counterscreen; hits give low values | AID 588765 | calls only at 10 µM | shares compounds with Beta2AR agonist;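 active = percent response below a set limit in fluorescence channel 1 and below 50% in channel 8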
Hits are given with their value. Many of the other results were omitted from the sample, so hits are more common in it than they were.

What do the screens show for `O=c1nc(NCc2ccccc2Cl)cn[nH]1`?
UPR CHOP act: inactive; p-CIP stab down: inactive; CHOP inh: inactive; Dynein transport: inactive; Beta2AR agonist: inactive; XBP1 UPR activ: inactive

How did CCc1ccc(C(=O)Nc2cc3c(cc2Cl)OCCCO3)cc1 do in these assays?
UPR CHOP act: inactive; p-CIP stab down: inactive; CHOP inh: inactive; Dynein transport: inactive; Beta2AR agonist: inactive; XBP1 UPR activ: inactive

How did O=C(NC(=S)Nc1ccc(Cl)c(C(=O)O)c1)c1ccc(OCc2ccccc2)cc1 do in these assays?
UPR CHOP act: inactive; p-CIP stab down: inactive; Beta2AR agonist: inactive; XBP1 UPR activ: inactive

How did O=C(Nc1ccc(F)cc1)c1cccc(N2C(=O)c3ccccc3C2=O)c1 do in these assays?
UPR CHOP act: inactive; p-CIP stab down: inactive; Beta2AR agonist: inactive; XBP1 UPR activ: inactive; B2AR ag CP1: inactive; B2AR FAP counter: inactive

Results for CSc1ccccc1NC(=O)CN(Cc1ccccc1)S(C)(=O)=O ?
UPR CHOP act: inactive; p-CIP stab down: inactive; CHOP inh: inactive; Dynein transport: inactive; Beta2AR agonist: inactive; XBP1 UPR activ: inactive

How did O=C(Nc1ccc2oc(-c3ccncc3)nc2c1)c1ccc2c(c1)OCCO2 do in these assays?
UPR CHOP act: inactive; p-CIP stab down: inactive; CHOP inh: inactive; Dynein transport: inactive; Beta2AR agonist: 73.3; XBP1 UPR activ: inactive; B2AR ag CP1: inactive; B2AR FAP counter: inactive

What do the screens show for `COc1cc(OC)cc(OCC(O)Cn2ccnc2)c1` (stereo unspecified)?
UPR CHOP act: inactive; p-CIP stab down: inactive; CHOP inh: inactive; Dynein transport: inactive; Beta2AR agonist: inactive; XBP1 UPR activ: inactive

How did CCCOc1ccc([N+](=O)[O-])cc1C1NC(=S)NC(c2ccccc2)=C1C(=O)OCC (stereo unspecified) do in these assays?
UPR CHOP act: inactive; p-CIP stab down: inactive; CHOP inh: inactive; Dynein transport: inactive; Beta2AR agonist: inactive; XBP1 UPR activ: inactive

What do the screens show for `O=[N+]([O-])c1ccc(O)c(-c2cc(C(F)(F)F)nc(-c3ccccc3)n2)c1`?
UPR CHOP act: inactive; p-CIP stab down: inactive; Beta2AR agonist: 47.7; XBP1 UPR activ: inactive; B2AR ag CP1: inactive; B2AR FAP counter: inactive

Results for CCOC(=O)COc1cccc2c(=O)n(CC(=O)NCCc3ccccc3)ccc12 ?
UPR CHOP act: inactive; p-CIP stab down: inactive; CHOP inh: inactive; Dynein transport: inactive; Beta2AR agonist: 43.7; XBP1 UPR activ: inactive; B2AR ag CP1: inactive; B2AR FAP counter: inactive

Results for CN(C(=O)COC(=O)c1cc2ccccc2cc1O)c1c(N)n(Cc2ccccc2)c(=O)[nH]c1=O ?
UPR CHOP act: inactive; Beta2AR agonist: inactive; XBP1 UPR activ: inactive

How did Nn1c(SCc2cn3ccccc3n2)nnc1-c1ccncc1 do in these assays?
UPR CHOP act: inactive; p-CIP stab down: inactive; CHOP inh: inactive; Dynein transport: inactive; Beta2AR agonist: 45; XBP1 UPR activ: inactive; B2AR ag CP1: inactive; B2AR FAP counter: inactive

Results for NC(=O)[C@@H]1CCCN1Cc1nc(-c2ccccc2)no1 ?
UPR CHOP act: inactive; p-CIP stab down: inactive; CHOP inh: inactive; Dynein transport: inactive; Beta2AR agonist: inactive; XBP1 UPR activ: inactive

Results for Oc1ccc(NCc2ccccc2OCc2ccccc2)cc1 ?
UPR CHOP act: inactive; p-CIP stab down: inactive; CHOP inh: inactive; Dynein transport: inactive; Beta2AR agonist: inactive; XBP1 UPR activ: inactive; B2AR ag CP1: inactive; B2AR FAP counter: inactive

What do the screens show for `COc1ccc(C[C@H]2CN3C(=NC[C@@H]3Cc3ccc(O)cc3)N2CCNC(=O)c2ccc(C)c(Br)c2)cc1`?
UPR CHOP act: inactive; p-CIP stab down: inactive; CHOP inh: inactive; Dynein transport: inactive; Beta2AR agonist: 47.3; XBP1 UPR activ: inactive; B2AR ag CP1: inactive; B2AR FAP counter: inactive

Results for COc1ccc(/C=C/C(=O)c2ccc(C)c([N+](=O)[O-])c2)cc1O ?
UPR CHOP act: inactive; p-CIP stab down: inactive; CHOP inh: inactive; Dynein transport: inactive; Beta2AR agonist: inactive; XBP1 UPR activ: inactive

What do the screens show for `CC(=O)N1CCc2cc(C(=O)CN3CCN(c4cccc(Cl)c4)CC3)ccc21`?
UPR CHOP act: inactive; p-CIP stab down: inactive; CHOP inh: inactive; Dynein transport: inactive; Beta2AR agonist: 57.2; XBP1 UPR activ: inactive; B2AR ag CP1: 9.1; B2AR FAP counter: inactive

Results for COc1ccc2ncccc2c1Cc1c(OC)ccc2ncccc12 ?
Beta2AR agonist: inactive

What do the screens show for `Cc1ccc(NC(=O)c2ccc3c(c2)C(=O)N(CC2CCCO2)C3=O)cc1C` (stereo unspecified)?
UPR CHOP act: inactive; p-CIP stab down: inactive; CHOP inh: inactive; Dynein transport: inactive; Beta2AR agonist: inactive; XBP1 UPR activ: inactive; B2AR ag CP1: inactive; B2AR FAP counter: inactive

What do the screens show for `COc1ccc(C2CC(=O)Oc3cc(OC)ccc32)cc1` (stereo unspecified)?
UPR CHOP act: inactive; Beta2AR agonist: inactive; XBP1 UPR activ: inactive

How did CCn1nc(NS(=O)(=O)c2ccccc2)c2cc3cccc(C)c3nc21 do in these assays?
UPR CHOP act: inactive; p-CIP stab down: inactive; CHOP inh: inactive; Dynein transport: inactive; Beta2AR agonist: inactive; XBP1 UPR activ: inactive; B2AR FAP counter: inactive

Results for CC1(C)Cc2c(c(N3CCOCC3)nc3sc4c(NCCN)ncnc4c23)CO1 ?
Beta2AR agonist: 105.3; B2AR ag CP1: 10.5; B2AR FAP counter: inactive

How did COc1ccccc1-c1csc(-n2ncc(C#N)c2N)n1 do in these assays?
UPR CHOP act: inactive; p-CIP stab down: inactive; Beta2AR agonist: 83.6; XBP1 UPR activ: inactive; B2AR ag CP1: inactive; B2AR FAP counter: inactive

Results for COC(=O)c1oc(-c2ccc(Cl)cc2)nc1C ?
UPR CHOP act: inactive; p-CIP stab down: inactive; CHOP inh: inactive; Dynein transport: inactive; Beta2AR agonist: inactive; XBP1 UPR activ: inactive

What do the screens show for `CN(C(=O)c1ccc(NC(=O)Cc2cccc(NC(=O)C3CCN(C(=O)C4CCC4)CC3)c2)cc1)C1CCCC1`?
UPR CHOP act: inactive; Beta2AR agonist: inactive; XBP1 UPR activ: inactive; B2AR ag CP1: inactive; B2AR FAP counter: inactive

What do the screens show for `CC(=O)c1oc2ccccc2c1NC(=O)CCCN1C(=O)c2ccccc2C1=O`?
UPR CHOP act: inactive; p-CIP stab down: inactive; CHOP inh: inactive; Dynein transport: inactive; Beta2AR agonist: 67.6; XBP1 UPR activ: inactive; B2AR ag CP1: inactive; B2AR FAP counter: inactive
